LMP1 NFkB inh: inhibitors of Epstein-Barr LMP1-induced NF-kappaB reporter; AID 504558; 0.69% of 350,000 active; inhibition, % at 12.5 µM; LMP1-induced NF-kappaB luciferase reporter cells, luminescence; in the data active means inhibition above about 41%; inconclusive means no clear call, values can overlap the other calls
NR2E3 ag-1: NR2E3 (human) agonism; Q9Y5X4; GST-NR2E3/biotin-RetCOR TR-FRET, 1536-well; inhibition of corepressor binding, % at 4.78 µM; 0.12% of 320,000 active;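 active means percent inhibition above the cutoff of mean plus 3 SD of all tested compounds, set per screening campaign, cut at about 20% in these data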
Target sequence (Q9Y5X4 whole entry, looked up): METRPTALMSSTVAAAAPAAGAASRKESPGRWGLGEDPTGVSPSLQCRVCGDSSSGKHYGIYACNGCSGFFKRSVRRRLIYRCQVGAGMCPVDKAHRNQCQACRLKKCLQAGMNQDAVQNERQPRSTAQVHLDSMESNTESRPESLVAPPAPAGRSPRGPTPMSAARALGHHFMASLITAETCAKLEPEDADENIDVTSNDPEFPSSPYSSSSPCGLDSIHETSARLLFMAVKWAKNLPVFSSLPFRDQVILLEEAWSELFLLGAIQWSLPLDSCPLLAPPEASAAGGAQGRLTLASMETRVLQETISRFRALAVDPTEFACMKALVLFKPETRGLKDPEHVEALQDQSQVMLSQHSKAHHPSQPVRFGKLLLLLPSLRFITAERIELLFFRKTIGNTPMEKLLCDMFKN
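Material – GST-tagged NR2E3 plus biotinylated RetCOR corepressor · Quantity – NR2E3 fusion 1.35 nM · Times – 5 h incubation at 4 °C · Medium – pH 7.5 Tris-based buffer · Technique – TR-FRET, Eu(K)-anti-GST donor, streptavidin-D2 acceptor, ex 340, em 617/671 nm · Benchmarks – high control biotin, low control 0.6% DMSO · Format – 1536-well plates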
TROY NFkB inh: inhibitors of TROY-dependent NF-kB signaling | Q293 LMP1-TROYcd NF-kB luciferase reporter, 4 h | inhibition, % at 10 µM | 0.98% of 360,000 active | AID 1347056;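 active means compounds whose plate-normalised and pattern-corrected inhibition of the luciferase reporter signal at the single screening dose is 50% or more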
HIF act: HIF pathway transcriptional activation; U2OS HRE-luciferase reporter, luminescence; normalized: DMSO 0%, desferrioxamine 100%; activation, % at 7.5 µM (by protocol); 0.32% of 300,000 active; AID 1910;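 active means mean activation of at least 10% of the iron chelator positive control signal, with at least half of replicates also reaching 10%; inconclusive means mean and replicate majority disagree about reaching 10%; inactive means mean and most replicates under 10%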
NR2E3 ag-2: activates human NR2E3 receptor. 0.35% of 360,000 active. Q9Y5X4. CHO-S Gal4-NCOR/VP16-NR2E3 two-hybrid, luciferase. inhibition of corepressor binding, % at 3.98 µM;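 active means inhibition above the mean of all tested compounds plus 3 SD, cut at about 70% in these data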;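 further: higher means lower luciferase signal from less NR2E3 corepressor binding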
Hits are given with their value; n = inactive; u = inconclusive; x = no result given. In the library only some 2% were active in any assay of this set; here they are far more common.

SMILES	LMP1 NFkB inh	NR2E3 ag-1	TROY NFkB inh	HIF act	NR2E3 ag-2
Cc1cc(C)nc(N/N=C/C2=C(O)CC(c3ccccc3)CC2=O)n1 (configuration not stated)	x	n	x	22	x
COc1ccc(C(CNC(=O)COc2cccc(C)c2)N2CCCC2)cc1 (configuration not stated)	n	n	n	x	n
COc1ccccc1N1CCN(CCCNC(=O)C2CCCN(c3ncnc4c3nc3n4CCCCC3)C2)CC1 (configuration not stated)	66.0	n	n	133.6	n
CN(CC(=O)Nc1ccccc1Cl)C(=O)COC(=O)c1cc([N+](=O)[O-])ccc1N1CCOCC1	n	n	n	n	n
Cn1cc(Cc2ccc(C(=O)NC34CC5CC(CC(C5)C3)C4)cn2)c2ccccc21	x	x	n	x	n
Cc1ccc(NC(=O)N2CCC(NC(=O)c3cccc(C)c3)CC2)cc1	n	n	n	150.5	n
Cn1ncc(Cl)c1C(=O)N1CCN(c2ccccc2)CC1	n	n	n	n	n
Cc1ccc(C)c(C(=O)Nc2ccncc2)c1	n	n	n	n	n
O=C(COC(=O)c1ccc(Cl)c([N+](=O)[O-])c1)NC1CCCC1	n	n	n	n	n
O=C(Nc1ccc(F)cc1)c1nc(S(=O)(=O)Cc2ccccc2)ncc1Cl	n	n	69	n	n
O=C(O)/C=C/C(=O)N1CCN(c2ccccc2F)CC1	n	n	75	n	n
CCOc1ccc(C(c2c(NC(=O)c3ccccc3)sc(C)c2C)N2CCN(C)CC2)cc1 (configuration not stated)	n	n	n	n	n
COc1cccc(CNC(=O)COC(=O)C2CC3CCCC(C2)C3=O)c1 (configuration not stated)	n	n	n	n	n
CCc1cccc(NC(=O)CCCN2C(=O)NC(C)(C)C2=O)c1	n	n	n	x	n
Cc1ccccc1CS(=O)(=O)c1ncc(Cl)c(C(=O)Nc2ccc(F)cc2)n1	52	n	78	n	n
CCN1C(=O)[C@H]2[C@@H](c3ccc(-c4ccc(Cl)c(Cl)c4)cc3)N3CCCC[C@@]3(C(=O)OC)[C@H]2C1=O	n	n	n	n	n
CC(C)(C)C(=O)NC(=S)NNC(=O)c1sc2ccccc2c1Cl	57	n	86	n	n
C=Cc1ncc(OC)c2c1[nH]c1ccccc12	n	n	n	n	n
COc1ccc(/C=C2/CCC(CN3CCOCC3)C2=O)cc1 (configuration not stated)	86	x	n	x	n
Cc1oc2c(c(=O)c1C)C(=O)CC(c1ccccc1)C2 (configuration not stated)	n	n	n	n	n
CC(=O)c1cccc(Nc2ccc(C#N)cc2)c1	x	x	n	x	n
CC(C)(C)c1cc(C(=O)NN)n(Cc2ccc(F)cc2)n1	n	n	n	n	n
Cn1c2c(c(=O)n(C)c1=O)C(C(F)(F)F)(C(F)(F)F)N=C(CCC1CCCCC1)N2	n	n	53.0	n	n
COc1cccc(/C=N\NC(=O)Cn2nnc3ccccc32)c1O	n	n	n	16	n
COc1ccc(N(C(=O)CCl)C(C(=O)NC2CCCCC2)c2cccnc2)cc1 (configuration not stated)	62.4	n	n	n	n
SMILES	LMP1 NFkB inh	NR2E3 ag-1	TROY NFkB inh	HIF act	NR2E3 ag-2
COc1cccc(NC(=O)Nc2cc(C(=O)NCC3CCCO3)ccc2N2CC3CC(C2)c2cccc(=O)n2C3)c1 (configuration not stated)	n	n	n	n	n
NC(=O)c1ccsc1NC(=O)CN1CCN(S(=O)(=O)c2ccccc2C(F)(F)F)CC1	n	x	50	x	n
Cc1nc2sc3c(NCc4ccco4)ncnc3c2c2c1COC(C)(C)C2	n	n	55	n	n
O=C(CN1CCCCC1)N1CCCc2ccccc21	n	n	n	90	n
COc1ccc(CN(C(=O)/C=C/C(=O)c2ccc(OC)cc2O)C(C(=O)NC2CCCCC2)c2ccncc2)cc1 (configuration not stated)	n	n	n	n	n
C[C@@H]1CN([C@@H](C)CO)C(=O)CCCn2nncc2CO[C@H]1CN(C)C(=O)Nc1ccccc1F	n	x	n	x	n
Cc1ccc(C(C)C)c(OCCNC(=O)c2cncc(Br)c2)c1	n	n	n	n	n
CCOc1ccc(CCNC(=O)CCn2ccc3cc(S(=O)(=O)N4CCCC4)ccc32)cc1	72.1	n	n	n	n
S=C(NCC1CCCCC1)Nc1ccc(Oc2ccccc2)cc1	48	n	n	n	n
O=C(OC(c1ccccc1)c1nccc2ccccc12)c1cccc([N+](=O)[O-])c1 (configuration not stated)	n	n	n	n	n
CCNC(=O)c1cccc(NC(=O)c2cc(C3CC3)nc3c2cnn3C(C)C)c1	n	x	n	x	n
Cc1cccc(OCC(=O)Nc2ccc3c(c2)nc(CN2CCCCC2)n3C)c1	n	n	58	n	n
COC(=O)C1C2CC(C(Br)C2Br)C1C(=O)O (configuration not stated)	n	x	n	x	n
O=C(NCc1cccnc1)c1[nH]c(C(F)(F)F)nc1-c1ccccc1	x	x	n	x	n
Cc1sc2ncnc(Sc3nnnn3-c3ccccc3)c2c1C	n	n	66.5	n	n
COc1ccc(-c2nc3ccccc3n2Cc2ccccc2)cc1	n	n	n	n	n
O=C(Nc1cc(-c2ccccc2)sc1C(=O)O)c1cccc(F)c1	n	x	n	n	n
Cc1cc(=O)oc2cc(OCC(=O)Nc3c(Cl)cccc3C(F)(F)F)ccc12	n	n	n	n	n
CC(=O)CSc1nnc(-c2ccc3c(c2)OCO3)o1	n	n	n	n	n
CC1=C(C(=O)OCc2ccc3c(c2)OCO3)C(c2ccc(F)cc2)NC(=O)N1 (configuration not stated)	79	n	55	n	n
Cc1cccc(NC(=O)N2CCCc3ccccc32)c1C	n	x	75	n	n
O=C(Nc1cccc(S(=O)(=O)N2CCCCCC2)c1)C1CC(=O)N(c2ccc3c(c2)OCCO3)C1 (configuration not stated)	n	n	n	n	n
CCCC(=O)NCCCCNC(=O)CCC	n	n	n	n	n
COc1cc(/C=C2\SC(=Nc3ccccc3)N(CCc3c[nH]c4ccccc34)C2=O)ccc1OC(C)C(=O)O (configuration not stated)	n	n	58.8	n	n
O=C(Nc1ccccc1)Nc1cccc2ccccc12	n	n	n	n	n
SMILES	LMP1 NFkB inh	NR2E3 ag-1	TROY NFkB inh	HIF act	NR2E3 ag-2
O=C(CN1C(=O)NC2(CCCC2)C1=O)N1CCN(c2ccc(C(F)(F)F)cc2[N+](=O)[O-])CC1	n	x	n	x	n
O=C(/C=C/c1ccc(OCCCF)cc1)Nc1ccnc(-c2cccnc2)n1	n	n	51.6	n	n
CCOc1ccc(N=C(C)C2=C(O)c3ccccc3C2=O)cc1	n	n	n	n	n
O=C(O)c1ccc2c(c1Nc1ccccc1)C(=O)c1ccccc1C2=O	43	n	n	n	n
Cc1[nH]c(=O)c(C(=O)/C=C/c2ccccc2F)c2c1CCCC2	81.0	n	50.4	n	n
O=C(CSc1nccn(-c2ccc3c(c2)OCCO3)c1=O)Nc1ccccc1	n	n	66	n	n
CC(C)(C)c1ccc(-c2noc(-c3ccc4c(c3)CCO4)n2)cc1	n	n	n	n	n

Assay outcomes deposited in PubChem BioAssay by several laboratories.
